Source: publication PMC9790683 (Birth Defects Research, 2022)
Where “and” joins values, the source holds several entries; their conditions need not be identical. Equal entries are not always repeated. Where two headings read alike, the source gives them in different places.

Experiments:
[1] = test system: human iPS cells (HYR0103, ATCC ACS‐1007); assay: devTOX quickPredict; type: cell-based; conditions: threshold 0.85, 48 hours; for TP: cell viability; for dTP: o/c ratio
In short: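 Human iPS cells exposed across a concentration range. Ornithine and cystine abundance measured, and ornithine/cystine ratio calculated at each concentration. dTP is the concentration, interpolated from the ratio response curve, where the ratio drops below a predefined developmental-toxicity threshold set from pharmaceuticals of known human teratogenicity. TP is the concentration where viability falls below the same threshold. Nominal values converted to free-medium concentration by mass-balance model.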

[2] = IVIVE, rat EAD with one‐compartment PPK model; conditions: oral; for EAD using PPK model, using nominal dTP Conc.: Css = dTP; for EAD using PPK model, using free medium Conc.: Css = free medium dTP
In short: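 Rat one-compartment population PK model assuming 100% absorption. Total clearance was hepatic plus renal (passive glomerular filtration), with inputs of plasma unbound fraction and hepatocyte Clint (predicted or experimental). Monte Carlo simulation of 10,000 individuals gave the upper 95th percentile steady-state plasma concentration. EAD was the dose giving total Css equal to the nominal dTP or Armitage-model free medium concentration.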

[3] = IVIVE, rat EAD with httk.PBTK model; conditions: oral; for EAD using Httk.PBTK model, using nominal dTP Conc.: Cmax = dTP; for EAD using Httk.PBTK model, using free medium Conc.: Cmax = free medium dTP
In short: (§1)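 Reverse dosimetry used the generic PBTK model from httk R package v1.8.1: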

[4] = IVIVE, human EAD with httk.PBTK model; conditions: oral
In short: as §1

[5] = IVIVE, human EAD with GastroPlus pregnancy PBPK model; conditions: for EAD, GP.pregancy model, Maternal plasma Cmax, free medium concentration / EAD, GP.pregancy model, Maternal plasma Cmax, nominal dTP: human pregnancy, 12 weeks gestation
[6] = EAD by linear extrapolation of clinical dose‐Cmax data; conditions: human, linear extrapolation of clinical dose‐Cmax data from PharmaPendium
In short: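 Clinical dose–plasma Cmax data for the reference teratogen were taken from PharmaPendium. Dose giving Cmax equal to the in vitro dTP concentration was found by linear extrapolation. dTP is the interpolated concentration where the ornithine/cystine ratio curve in the human iPS cell devTOX qP assay falls below the predefined threshold.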

rat dams and fetuses = conditions: cited from earlier work; for Developmental toxicity LEL: rat, oral repeat dosing, maternal and fetal LELs combined, ref Table 2 sources
[7] = cited from earlier work; for Range of all human OEDs reported: across all in vitro assays (OEDall); for Range of all human OEDs reported / Range of human OEDs estimated from most sensitive endpoints: ref OECD, 2020; for Range of human OEDs estimated from most sensitive endpoints: most sensitive endpoint in each in vitro model (OEDnarrow)
[8] = Sprague–Dawley, corn oil gavage, GD 6–15, ref Narotsky et al., 1994
[9] = from CALUX Min EC10 cell-total, ref OECD 2020
[10] = from UKN1 HDAC inhibition EC10, ref OECD 2020
[11] = from ZET pericardial and/or yolk oedema Total embryo EC10, ref OECD 2020
[12] = from mEST HDAC inhibition, day 10 EC10, ref OECD 2020
[13] = Wistar, drinking water, GD 6–19, ref Pennanen et al. (1992)

| SMILES | TP [1] | dTP [1] | EAD using PPK model, using nominal dTP Conc. [2] | EAD using PPK model, using free medium Conc. [2] | EAD using Httk.PBTK model, using nominal dTP Conc. [3] | EAD using Httk.PBTK model, using free medium Conc. [3] | EAD, Httk.PBTK model, free medium concentration [4] | EAD, Httk.PBTK model, nominal dTP [4] | EAD, GP.pregancy model, Maternal plasma Cmax, free medium concentration [5] | EAD, GP.pregancy model, Maternal plasma Cmax, nominal dTP [5] | Developmental toxicity LEL (rat dams and fetuses) | Range of all human OEDs reported [7] | Human OED_max fu model [7, 9] | Human OED_max fu model [7, 10] | Human OED_max fu model [7, 11] | Human OED_max fu model [7, 12] | Range of human OEDs estimated from most sensitive endpoints [7] | further results |
| --- | --- | --- | --- | --- | --- | --- | --- | --- | --- | --- | --- | --- | --- | --- | --- | --- | --- | --- |
| CCCC(CCC)C(=O)O [VPA, Valproic acid, reference compound] | 318 µM | 236 µM | 33.3 mg/kg/day | 14.3 mg/kg/day | 13.5 mg/kg/day | 5.8 mg/kg/day | 4.5 mg/kg/day | 10.4 mg/kg/day | 2.7 mg/kg/day | 6.4 mg/kg/day | 200 mg/kg/day and 200 to 400 mg/kg/day | 0.11–51.9 | 3.2 mg/kg | 3 mg/kg | 2.8 mg/kg | 2 mg/kg | 0.11–3.2 | range of EADs derived from the in vitro dTP concentration ([5]; human, across all models, nominal and free): 2.7 to 24.4 mg/kg/day; EAD based on Clinical PK data [6]: 4.6 mg/kg/day; LEL: Fetal toxicity (rat dams and fetuses; Sprague–Dawley, GD 8–17, dose range 0–800, ref Binkerd et al., 1988): 200 mg/kg/day; LEL: Fetal toxicity (rat dams and fetuses; [8]): 200 mg/kg/day; LEL: Maternal toxicity (rat dams and fetuses; [8]): 400 mg/kg/day |
| C=CCC(CCC)C(=O)O (stereo not shown) [4‐ene‐VPA, 2‐Propyl‐4‐pentenoic acid] | 636 µM | 611 µM | 119.6 mg/kg/day | 95.7 mg/kg/day | 77.1 mg/kg/day | 61.7 mg/kg/day | – | – | – | – | – | – | – | – | – | – | – | – |
| CCCCCC(=O)O [HA, Hexanoic acid] | 1,022 μM | 838 µM | 2,921.8 mg/kg/day | 2,308.2 mg/kg/day | 652.7 mg/kg/day | 515.6 mg/kg/day | – | – | – | – | – | – | – | – | – | – | – | – |
| CCCCC(CC)C(=O)O (stereo not shown) [EHA, 2‐Ethylhexanoic acid] | 390 µM | 399 µM | 95.3 mg/kg/day | 45.5 mg/kg/day | 77.3 mg/kg/day | 36.9 mg/kg/day | 22.4 mg/kg/day | 47.0 mg/kg/day | 6.7 mg/kg/day | 14.1 mg/kg/day | 100 to 600 mg/kg/day | 0.74–901.3 | – | – | – | – | – | LEL: Fetal toxicity (rat dams and fetuses; [13]): 100 mg/kg/day; LEL: Maternal toxicity (rat dams and fetuses; [13]): 600 mg/kg/day; Human OED_max fu model ([7]; human): 4.8 mg/kg |
| CCCC(C)C(=O)O (stereo not shown) [MPA, 2‐Methylpentanoic acid] | – | 1,248 μM | 2,957.1 mg/kg/day | 2,407.2 mg/kg/day | 574.2 mg/kg/day | 467.4 mg/kg/day | 440.6 mg/kg/day | 541.2 mg/kg/day | 135.8 mg/kg/day | 166.9 mg/kg/day | 188 mg/kg/day | 35.2–1,353.3 | 37.3 mg/kg | 186.6 mg/kg | 84.5 mg/kg | 261.1 mg/kg | 37.3–261.1 | LEL: Maternal toxicity (rat dams and fetuses; [8]): 188 mg/kg/day |
| CCCCC(C)C(=O)O (stereo not shown) [MHA, 2‐Methylhexanoic acid] | 1,631 μM | 976 µM | 924.3 mg/kg/day | 573.1 mg/kg/day | 331.4 mg/kg/day | 205.5 mg/kg/day | 176.0 mg/kg/day | 285.5 mg/kg/day | 36.5 mg/kg/day | 59.12 mg/kg/day | – | 2.3–928.4 | 2.3 mg/kg | 254.8 mg/kg | 55.1 mg/kg | 286.3 mg/kg | 2.3–286.3 | – |
| CCCC(C)(C)C(=O)O [DMPA, 2,2‐Dimethylpentanoic acid] | 1,745 μM | 784 µM | 936.6 mg/kg/day | 505.8 mg/kg/day | 388.3 mg/kg/day | 209.7 mg/kg/day | – | – | – | – | – | – | – | – | – | – | – | – |
| C=CCCC(=O)O [PA, 4‐Pentenoic acid] | 719 µM | 913 µM | 947.1 mg/kg/day | 931.1 mg/kg/day | 147.7 mg/kg/day | 145.2 mg/kg/day | – | – | – | – | 50 to 75 mg/kg/day | – | – | – | – | – | – | LEL: Fetal toxicity (rat dams and fetuses; [8]): 50 mg/kg/day |
| CCCCCC(CCC)C(=O)O (stereo not shown) [PHA, 2‐Propylheptanoic acid] | 425 µM | 546 µM | 27.5 mg/kg/day | 6.3 mg/kg/day | 39.5 mg/kg/day | 9.1 mg/kg/day | – | – | – | – | – | – | – | – | – | – | – | – |
| CCC(CC)C(=O)O [EBA, 2‐Ethylbutyric acid] | – | 1,071 μM | 2,708.3 mg/kg/day | 2,260.4 mg/kg/day | 517.4 mg/kg/day | 431.8 mg/kg/day | 404.5 mg/kg/day | 484.7 mg/kg/day | 127.8 mg/kg/day | 153.2 mg/kg/day | 150 mg/kg/day | 34.4–826.6 | 35.8 mg/kg | 161.4 mg/kg | 53.3 mg/kg | 357.8 mg/kg | 35.8–357.8 | – |
